Measured values as given in ChEMBL document CHEMBL1125826, “Synthesis and biological activity of 5-amino- and 5-hydroxyquinolones, and the overwhelming influence of the remote N1-substituent in determining the structure-activity relationship” (1991).
Values after ≈ are worked out from the molar mass of the structure shown.

What was measured:
Format in all cases: functional
Escherichia coli [1] = assay: The in vivo potency was determined in female charles river CD-1 mice infected with Escherichia coli after sc administration; details: Escherichia coli, sc; read-out: PD50
In short: (§1)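 Acute lethal systemic infection in female CD-1 mice, 16 mice per route; single subcutaneous dose given at the time of challenge; median protective dose (PD50, mg/kg) determined.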

Klebsiella pneumoniae = assay: Antibacterial activity was determined against gram negative organism, Klebsiella pneumoniae MGH-2; details: Klebsiella pneumoniae; read-out: MIC
In short: (§2)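 MIC (µg/mL) by standard microtitration against a panel of 10 Gram-positive and Gram-negative organisms; values averaged from multiple experiments.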

Streptococcus pneumoniae [2] = assay: (§3) Antibacterial activity was determined against gram positive organism, Streptococcus pneumoniae SV-1; details: Streptococcus pneumoniae; read-out: MIC; in short: as §2
Enterococcus faecalis = assay: Antibacterial activity was determined against gram positive organism, Streptococcus faecalis MGH-2; details: Enterococcus faecalis; read-out: MIC; in short: as §2
Enterobacter cloacae = assay: Antibacterial activity was determined against gram negative organism, Enterobacter cloacae MA2646; details: Enterobacter cloacae; read-out: MIC
Bacteria [3] = assay: Antibacterial activity was determined against gram negative organism, Providencia rettgeri. M1771; details: Bacteria; read-out: MIC; in short: as §2
[4] = (§4) MIC ratio measured as the mean MICs of gram-negative bacteria
In short: (§5)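 Geometric mean of the microtitration MICs (µg/mL) over the Gram-negative organisms, and separately over the Gram-positive organisms, of the 10-strain panel; individual MICs averaged from multiple experiments.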

Staphylococcus aureus [5] = assay: (§6) Antibacterial activity was determined against gram positive organism, Staphylococcus aureus UC76; in short: as §2
Escherichia coli [6] = assay: Antibacterial activity was determined against gram negative organism, Escherichia coli vogel; details: Escherichia coli; read-out: MIC; in short: as §2
Pseudomonas aeruginosa = assay: Antibacterial activity was determined against gram negative organism, Pseudomonas aeruginosa UI-18; details: Pseudomonas aeruginosa; read-out: MIC; in short: as §2
Escherichia coli [7] = assay: The in vivo potency was determined in female charles river CD-1 mice infected with Escherichia coli after peroral administration; details: Escherichia coli, po; read-out: PD50
In short: (§7)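 Acute lethal systemic infection in female CD-1 mice, 16 mice per route; single dose given orally by gavage at the time of challenge; median protective dose (PD50, mg/kg) determined.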

Streptococcus pyogenes [8] = assay: Antibacterial activity was determined against gram positive organism, Streptococcus pyogenes C203; details: Streptococcus pyogenes; read-out: MIC; in short: as §2
Staphylococcus aureus [9] = assay: (§8) Antibacterial activity was determined against gram positive organism, Staphylococcus aureus H228; details: Staphylococcus aureus; read-out: MIC; in short: as §2
[10] = (§9) MIC ratio measured as the mean MICs of gram-positive bacteria; in short: as §5
Streptococcus pyogenes [11] = assay: The in vivo potency was determined in female charles river CD-1 mice infected with Streptococcus pyogenes after peroral administration; details: Streptococcus pyogenes, po; read-out: PD50; in short: as §7
Streptococcus pyogenes [12] = assay: The in vivo potency was determined in female charles river CD-1 mice infected with Streptococcus pyogenes after sc administration; details: Streptococcus pyogenes, sc; read-out: PD50; in short: as §1
Streptococcus pneumoniae [13] = assay: as §3
In short: (§10)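 Broth microtitration MIC against a panel of 10 Gram-positive and Gram-negative organisms; MIC in µg/mL, averaged over multiple experiments.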

Staphylococcus aureus [14] = assay: as §6; in short: as §10; remark: listed apart in the source
Staphylococcus aureus [15] = assay: as §8; in short: as §10
[16] = biological target: T1, DNA gyrase (Escherichia coli) (UniProt P0AES6+P0AES4); assay: Minimum inhibitory concentration against Escherichia coli DNA-gyrase supercoiling assay
Bacteria [17] = assay: MIC ratio measured as the mean MICs of gram-negative; in short: as §5
[18] = biological target: T1, DNA gyrase (Escherichia coli); assay: Minimum inhibitory concentration against Escherichia coli DNA-gyrase in supercoiling assay
Bacteria [19] = assay: MIC ratio measured as the mean MICs of gram-positive values; in short: as §5
Streptococcus pneumoniae [20] = assay: The in vivo potency was determined in female charles river CD-1 mice infected with Streptococcus pneumoniae after sc administration; details: Streptococcus pneumoniae, sc; read-out: PD50; in short: as §1
Streptococcus pneumoniae [21] = assay: The in vivo potency was determined in female charles river CD-1 mice infected with Streptococcus pneumoniae after peroral administration; details: Streptococcus pneumoniae, po; read-out: PD50; in short: as §7
Bacteria [22] = assay: as §9; in short: as §5
Bacteria [23] = assay: as §4; in short: as §5
[24] = Staphylococcus aureus, read-out: MIC

Compound	ED50 (Escherichia coli [1])	MIC (Klebsiella pneumoniae)	MIC (Streptococcus pneumoniae [2])	MIC (Enterococcus faecalis)	MIC (Enterobacter cloacae)	MIC (Bacteria [3])	Ratio [4]	MIC (Escherichia coli [6])	MIC (Pseudomonas aeruginosa)	ED50 (Escherichia coli [7])	MIC (Streptococcus pyogenes [8])	MIC (Staphylococcus aureus [9])	Ratio [10]	ED50 (Streptococcus pyogenes [11])	MIC (Staphylococcus aureus [5]; [24])	ED50 (Streptococcus pyogenes [12])	MIC [18]	ED50 (Streptococcus pneumoniae [20])	ED50 (Streptococcus pneumoniae [21])	also measured
Nc1c(F)c(N2CCC(N)C2)c(Cl)c2c1c(=O)c(C(=O)O)cn2C1CC1 (configuration not stated)	1 mg/kg	0.05 µg/mL (≈ 0.131 µM)	0.1 µg/mL (≈ 0.263 µM)	0.1 µg/mL (≈ 0.263 µM)	0.025 µg/mL (≈ 0.0657 µM)	0.1 µg/mL (≈ 0.263 µM)	0.076	0.025 µg/mL (≈ 0.0657 µM)	0.8 µg/mL (≈ 2.1 µM)	6 mg/kg	0.1 µg/mL (≈ 0.263 µM)	0.1 µg/mL (≈ 0.263 µM)	0.076	–	–	–	–	–	–	MIC (Staphylococcus aureus [5]): 0.025 µg/mL (≈ 0.0657 µM)
CC1CN(c2c(F)c(N)c3c(=O)c(C(=O)O)cn(C4CC4)c3c2Cl)CC(C)N1 (configuration not stated)	1 mg/kg	0.2 µg/mL (≈ 0.489 µM)	0.1 µg/mL (≈ 0.245 µM)	0.4 µg/mL (≈ 0.978 µM)	0.1 µg/mL (≈ 0.245 µM)	0.4 µg/mL (≈ 0.978 µM)	0.23	0.05 µg/mL (≈ 0.122 µM)	1.6 µg/mL (≈ 3.91 µM)	2 mg/kg	0.2 µg/mL (≈ 0.489 µM)	0.1 µg/mL (≈ 0.245 µM)	0.11	10 mg/kg	0.025 µg/mL (≈ 0.0611 µM)	8 mg/kg	–	–	–	–
CCn1cc(C(=O)O)c(=O)c2cc(F)c(N3CCNCC3)cc21 [NORFLOXACIN]	–	0.05 µg/mL (≈ 0.157 µM)	–	1.6 µg/mL (≈ 5.01 µM)	0.1 µg/mL (≈ 0.313 µM)	0.025 µg/mL (≈ 0.0783 µM)	0.057	0.025 µg/mL (≈ 0.0783 µM)	0.2 µg/mL (≈ 0.626 µM)	–	0.8 µg/mL (≈ 2.51 µM)	–	0.61	–	–	–	–	–	–	MIC (Streptococcus pneumoniae [13]): 1.6 µg/mL (≈ 5.01 µM); MIC (Staphylococcus aureus [14]): 0.05 µg/mL (≈ 0.157 µM); MIC (Staphylococcus aureus [15]): 0.8 µg/mL (≈ 2.51 µM)
CC1CN(c2cc3c(c(N)c2F)c(=O)c(C(=O)O)cn3-c2ccc(F)cc2F)CCN1 (configuration not stated)	–	0.2 µg/mL (≈ 0.463 µM)	–	0.4 µg/mL (≈ 0.925 µM)	0.2 µg/mL (≈ 0.463 µM)	0.4 µg/mL (≈ 0.925 µM)	0.3	0.1 µg/mL (≈ 0.231 µM)	1.6 µg/mL (≈ 3.7 µM)	–	0.4 µg/mL (≈ 0.925 µM)	–	0.2	–	–	–	–	–	–	MIC (Streptococcus pneumoniae [13]): 0.2 µg/mL (≈ 0.463 µM); MIC (Staphylococcus aureus [14]): 0.05 µg/mL (≈ 0.116 µM); MIC [16]: 2.5 µg/mL (≈ 5.78 µM); MIC (Staphylococcus aureus [15]): 0.2 µg/mL (≈ 0.463 µM)
NC1CCN(c2c(F)c(O)c3c(=O)c(C(=O)O)cn(C4CC4)c3c2F)C1 (configuration not stated)	0.5 mg/kg	0.025 µg/mL (≈ 0.0684 µM)	0.05 µg/mL (≈ 0.137 µM)	0.1 µg/mL (≈ 0.274 µM)	0.013 µg/mL (≈ 0.0356 µM)	0.05 µg/mL (≈ 0.137 µM)	–	0.013 µg/mL (≈ 0.0356 µM)	0.2 µg/mL (≈ 0.547 µM)	2 mg/kg	0.05 µg/mL (≈ 0.137 µM)	0.1 µg/mL (≈ 0.274 µM)	–	90 mg/kg	0.025 µg/mL (≈ 0.0684 µM)	11 mg/kg	0.5 µg/mL (≈ 1.37 µM)	18 mg/kg	107 mg/kg	Ratio (Bacteria [17]): 0.034; Ratio (Bacteria [19]): 0.057
CC1CN(c2c(F)c(N)c3c(=O)c(C(=O)O)cn(C4CC4)c3c2F)CCN1 (configuration not stated)	0.2 mg/kg	0.025 µg/mL (≈ 0.0661 µM)	0.05 µg/mL (≈ 0.132 µM)	0.1 µg/mL (≈ 0.264 µM)	0.013 µg/mL (≈ 0.0344 µM)	0.05 µg/mL (≈ 0.132 µM)	–	0.013 µg/mL (≈ 0.0344 µM)	0.4 µg/mL (≈ 1.06 µM)	0.5 mg/kg	0.2 µg/mL (≈ 0.529 µM)	0.05 µg/mL (≈ 0.132 µM)	–	20 mg/kg	0.025 µg/mL (≈ 0.0661 µM)	18 mg/kg	1 µg/mL (≈ 2.64 µM)	15 mg/kg	20 mg/kg	Geometric mean MIC over Gram-positive bacteria (µg/mL) (Bacteria [22]): 0.066; Geometric mean MIC over Gram-negative bacteria (µg/mL) (Bacteria [23]): 0.038
Nc1c(F)c(N2CCNCC2)c(F)c2c1c(=O)c(C(=O)O)cn2C1CC1	0.2 mg/kg	0.025 µg/mL (≈ 0.0686 µM)	0.05 µg/mL (≈ 0.137 µM)	0.05 µg/mL (≈ 0.137 µM)	0.013 µg/mL (≈ 0.0357 µM)	0.05 µg/mL (≈ 0.137 µM)	–	0.013 µg/mL (≈ 0.0357 µM)	0.025 µg/mL (≈ 0.0686 µM)	0.8 mg/kg	0.1 µg/mL (≈ 0.274 µM)	0.05 µg/mL (≈ 0.137 µM)	–	31 mg/kg	0.013 µg/mL (≈ 0.0357 µM)	23 mg/kg	0.5 µg/mL (≈ 1.37 µM)	27 mg/kg	68 mg/kg	Geometric mean MIC over Gram-positive bacteria (µg/mL) (Bacteria [22]): 0.044; Geometric mean MIC over Gram-negative bacteria (µg/mL) (Bacteria [23]): 0.022
